Laboratory results published in ChEMBL document CHEMBL1275585, “Combined antibacterial and anti-inflammatory activity of a cationic disubstituted dexamethasone-spermine conjugate” (Antimicrob Agents Chemother, 2010).
In brackets after ≈: the same amount, converted by molar mass. Activity calls are given as the source filed them. The calls are words filed in the database; no cut-off is given here.

How the values were obtained:
[1] = tested on: Staphylococcus aureus; test: Antibacterial activity against macrolide-lincosamide-streptogramin B-negative, beta-lactamase-positive, methicillin-susceptible Staphylococcus aureus isolate 4; format: functional
[2] = tested on: Staphylococcus aureus; test: Antibacterial activity against macrolide-lincosamide-streptogramin B-negative, beta-lactamase-positive, methicillin-susceptible Staphylococcus aureus isolate 3; format: functional
[3] = tested on: Staphylococcus aureus; test: Antibacterial activity against macrolide-lincosamide-streptogramin B-positive, beta-lactamase-positive, methicillin-resistant Staphylococcus aureus isolate 6; format: functional
In short: (§1)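 MIC by broth dilution in Mueller-Hinton broth, inoculum 8 × 10^5 CFU/ml. Strains were typed for beta-lactamase with cefinase, for methicillin susceptibility by Etest, and for macrolide-lincosamide-streptogramin B by disc diffusion on MHA at 0.5 McFarland.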

[4] = tested on: Staphylococcus aureus; test: Antibacterial activity against macrolide-lincosamide-streptogramin B-positive, beta-lactamase-positive, methicillin-resistant Staphylococcus aureus ATCC 43300; format: functional; in short: as §1
[5] = tested on: Staphylococcus aureus; test: Antibacterial activity against macrolide-lincosamide-streptogramin B-negative, beta-lactamase-positive, methicillin-susceptible Staphylococcus aureus ATCC 29213; format: functional
[6] = tested on: Staphylococcus aureus; test: Antibacterial activity against macrolide-lincosamide-streptogramin B-negative, beta-lactamase-positive, methicillin-susceptible Staphylococcus aureus isolate 5; format: functional
[7] = tested on: Staphylococcus aureus; test: Antibacterial activity against macrolide-lincosamide-streptogramin B-negative, beta-lactamase-positive, methicillin-susceptible Staphylococcus aureus ATCC 29213 in presence of clavulanic acid; format: functional
In short: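 Amoxicillin/clavulanic acid MIC against S. aureus measured alone and together with sublethal D2S concentrations.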

[8] = Cytotoxicity against human neutrophil assessed as effect on cell viability up to 20 uM after 12 hrs by microscopy; format: cell-based
In short: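 Freshly isolated human blood neutrophils incubated with D2S up to 20 µM for 12 h. Viability scored by manual trypan blue exclusion.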

[9] = tested on: Pseudomonas aeruginosa; test: Bactericidal activity against kanamycin-resistant Pseudomonas aeruginosa PAO1 up to 50 uM after 1 hr by time-kill assay

Q: Which results are given for `NCC[C@H](O)C(=O)N[C@@H]1C[C@H](N)[C@@H](O[C@H]2O[C@H](CN)[C@@H](O)[C@H](O)[C@H]2O)[C@H](O)[C@H]1O[C@H]1O[C@H](CO)[C@@H](O)[C@H](N)[C@H]1O` [AMIKACIN]?
A: MIC [1]: 3.2 µg/mL (≈ 5.46 µM); MIC [2]: 1.6 µg/mL (≈ 2.73 µM); MIC [3]: 25 µg/mL (≈ 42.7 µM); MIC [4]: 25 µg/mL (≈ 42.7 µM); MIC [5]: 1.6 µg/mL (≈ 2.73 µM); MIC [6]: 1.6 µg/mL (≈ 2.73 µM)

Q: Which results are given for `CC1(C)S[C@@H]2[C@H](NC(=O)[C@H](N)c3ccc(O)cc3)C(=O)N2[C@H]1C(=O)O` [AMOXICILLIN]?
A: MIC [1]: 1.6 µg/mL (≈ 4.38 µM); MIC [2]: 0.2 µg/mL (≈ 0.547 µM); MIC [7]: 0.4 µg/mL; MIC [3]: 12.5 µg/mL (≈ 34.2 µM); MIC [4]: 12.5 µg/mL (≈ 34.2 µM); MIC [6]: 3.2 µg/mL (≈ 8.76 µM)

Q: What does the source list for `C[C@@H]1C[C@H]2[C@@H]3CCC4=CC(=O)C=C[C@]4(C)[C@@]3(F)[C@@H](O)C[C@]2(C)[C@@]1(O)C(=O)CO` [DEXAMETHASONE]?
A: Activity [8]: Non-toxic; Activity [9]: inactive

Q: Which MIC [1] does the source give for `CC[C@H]1OC(=O)[C@H](C)[C@@H](O[C@H]2C[C@@](C)(OC)[C@@H](O)[C@H](C)O2)[C@H](C)[C@@H](O[C@@H]2O[C@H](C)C[C@H](N(C)C)[C@H]2O)[C@](C)(O)C[C@@H](C)C(=O)[C@H](C)[C@@H](O)[C@]1(C)O` [ERYTHROMYCIN] here?
A: 0.4 µg/mL (≈ 0.545 µM)

Q: What about the MIC [2] of the same molecule?
A: 0.2 µg/mL (≈ 0.273 µM)

Q: What about the MIC [3] of the same molecule?
A: 400 µg/mL (≈ 545 µM)

Q: And the MIC [4]?
A: 400 µg/mL (≈ 545 µM)

Q: And the MIC [5]?
A: 0.4 µg/mL (≈ 0.545 µM)

Q: And the MIC [6]?
A: 0.2 µg/mL (≈ 0.273 µM)

Q: With `CN(C)[C@@H]1C(O)=C(C(N)=O)C(=O)[C@@]2(O)C(O)=C3C(=O)c4c(O)cccc4[C@@](C)(O)[C@H]3C[C@@H]12` [TETRACYCLINE] as the molecule, how does the MIC [1] read?
A: 1.25 µg/mL (≈ 2.81 µM)

Q: And the MIC [2]?
A: 1.25 µg/mL (≈ 2.81 µM)

Q: And the MIC [3]?
A: 20 µg/mL (≈ 45 µM)

Q: And the MIC [4]?
A: 0.625 µg/mL (≈ 1.41 µM)

Q: What about the MIC [5] of the same molecule?
A: 1.25 µg/mL (≈ 2.81 µM)

Q: And the MIC [6]?
A: 40 µg/mL (≈ 90 µM)
